This passage reports IC50, Ki and Ratio IC50 results from ChEMBL document CHEMBL1140905.

As usually defined, the IC50 is the concentration at which inhibition is half-maximal. One may read the Ki as the equilibrium dissociation constant of an inhibitor or competing ligand from its target. High values mean lower affinity, low ones higher affinity.

The subject of one assay is Staphylococcus aureus. Briefly: Inhibition of staphyloxanthin biosynthesis in Staphylococcus aureus Pig1 isolate after 72 hrs. It is filed as functional, organism-based. The settings on record: PIG1, 72 h. The essentials: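 Wild-type clinical isolate Pig1 grown in THB (1 mL) with serially diluted compounds, 37 °C, 72 h, in duplicate. Cells centrifuged and washed twice with PBS. Pigment extracted with methanol, OD read at 450 nm. IC50 from dose-response fit of OD data.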

The target in assay [1] is T1, 4,4'-diapophytoene synthase (Staphylococcus aureus, UniProt A9JQL9).
T1 sequence (A9JQL9 whole entry): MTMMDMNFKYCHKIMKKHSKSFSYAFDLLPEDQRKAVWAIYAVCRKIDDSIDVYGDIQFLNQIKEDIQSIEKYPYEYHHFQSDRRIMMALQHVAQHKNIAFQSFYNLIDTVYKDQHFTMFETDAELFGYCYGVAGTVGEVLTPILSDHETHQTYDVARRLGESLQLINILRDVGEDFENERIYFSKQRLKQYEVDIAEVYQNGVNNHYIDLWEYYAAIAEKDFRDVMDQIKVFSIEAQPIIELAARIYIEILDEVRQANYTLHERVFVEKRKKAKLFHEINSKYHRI
Briefly: Inhibition of Staphylococcus aureus dehydrosqualene synthase expressed in Escherichia coli BL21 (DE3) cells by continuous spectrophotometric assay. In short, it runs like this: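 His-tagged S. aureus CrtM, Ni-NTA purified after IPTG induction (1 mM, 4 h). Compounds preincubated with 2 μg CrtM for 30 min at 20 °C. Phosphate release followed by continuous spectrophotometric coupled assay. IC50 from dose-response fit; Ki derived from IC50 and reported Km.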

Assay [2] concerns BL21-DE3. Briefly: Selectivity ratio of IC50 for human squalene synthase to IC50 for Staphylococcus aureus dehydrosqualene synthase expressed in Escherichia coli BL21 (DE3) cells.
The subject of assay [3] is BL21-DE3. The assay can be described thus: Selectivity ratio of IC50 for human squalene synthase to IC50 for Staphylococcus aureus dehydrosqualene synthase expressed in Escherichia coli BL21 (DE3) cells assessed as relative selectivity relative to potassium 4-(3-phenoxyphenyl)-1-phosphonatobutane-1-sulfonate.
The next assay addresses T2, Squalene synthase (Homo sapiens, UniProt P37268).
T2 sequence (P37268 whole entry): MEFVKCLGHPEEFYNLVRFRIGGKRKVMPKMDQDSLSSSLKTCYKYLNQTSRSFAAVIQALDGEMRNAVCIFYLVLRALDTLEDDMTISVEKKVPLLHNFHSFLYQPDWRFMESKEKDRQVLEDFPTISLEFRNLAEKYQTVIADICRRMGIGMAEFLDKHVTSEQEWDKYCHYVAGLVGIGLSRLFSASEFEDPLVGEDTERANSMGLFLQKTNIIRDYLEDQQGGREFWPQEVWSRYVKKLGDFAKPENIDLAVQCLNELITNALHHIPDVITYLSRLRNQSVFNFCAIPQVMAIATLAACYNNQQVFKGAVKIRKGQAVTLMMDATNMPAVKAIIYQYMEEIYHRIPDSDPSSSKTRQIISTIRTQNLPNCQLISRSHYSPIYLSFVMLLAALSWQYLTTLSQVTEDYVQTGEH
Briefly: Inhibition of human recombinant squalene synthase expressed in Escherichia coli BL21 (DE3) cells assessed as formation of 1,10-dioic acid metabolite by liquid scintillation.

Compound `O=P(O)(O)C(CCCc1cccc(Oc2ccc(Cc3ccccc3)cc2)c1)S(=O)(=O)O` (stereo not given) registered an IC50 in the assay on Staphylococcus aureus of 49 nM.
On to `O=P(O)(O)C(CCCc1cccc(Oc2cccc(F)c2)c1)S(=O)(=O)O` (stereo not given), for which the values for the IC50 (in assay [1]; with Staphylococcus aureus) were 2200 nM and 220 nM, respectively.
In turn, `O=P(O)(O)C(CCCc1cccc(Oc2ccc(F)cc2)c1)S(=O)(=O)O` (stereo not given) registered a Ki in assay [1] of 5 nM. The compound also came in with an IC50 in the assay on Staphylococcus aureus of 52 nM.
On to `O=P(O)(O)C(CCCc1ccc(-c2ccccc2)cc1)S(=O)(=O)O` (stereo not given), for which the IC50 in the assay with Staphylococcus aureus is 350 nM.
Take `O=P(O)(O)C(CCCc1cccc(Oc2ccccc2C(F)(F)F)c1)S(=O)(=O)O` (stereo not given): the IC50 in assay [1] came to 53700 nM; in the assay on Staphylococcus aureus, 460 nM.
`O=P(O)(O)C(CCCc1cccc(Oc2cccc(C(F)(F)F)c2)c1)S(=O)(=O)O` (stereo not given): the IC50 in assay [1] was found to be 9800 nM; in the assay with Staphylococcus aureus, 74 nM.
In turn, `O=P(O)(O)C(CCCc1cccc(Oc2ccccc2)c1)S(=O)(=O)O` (racemic) displayed an IC50 in the assay with Staphylococcus aureus of 110 nM.
As to `O=P(O)(O)C(CCCc1cccc(Oc2ccc(C(F)(F)F)cc2)c1)S(=O)(=O)O` (stereo not given), the IC50 in the assay on Staphylococcus aureus turned out to be 40 nM.
Still for that read-out and setting: in the case of `O=P(O)(O)C(CCCc1cccc(Oc2ccc(O)cc2)c1)S(=O)(=O)O` (stereo not given) it was 6800 nM.
In the assay on Staphylococcus aureus, `Cc1ccc(-c2ccc(CCCC(P(=O)(O)O)S(=O)(=O)O)cc2)cc1` (stereo not given) showed an IC50 of 180 nM.
Take `CCCc1ccc(Oc2cccc(CCCC(P(=O)(O)O)S(=O)(=O)O)c2)cc1` (stereo not given): affinity in assay [1] was put at a Ki of 5 nM. In the assay with Staphylococcus aureus, this compound gave an IC50 of 93 nM.
Consider `O=P(O)(O)C(CCCc1cccc(Oc2ccc3occc3c2)c1)S(=O)(=O)O` (stereo not given), for which the IC50 in assay [1] was 2100 nM; with Staphylococcus aureus, 15 nM.
In the case of `O=P(O)(O)C(CCCc1cc(Oc2ccc(F)cc2)ccc1F)S(=O)(=O)O` (stereo not given), the IC50 in assay [1] was found to be 2100 nM; in the assay with Staphylococcus aureus, 59 nM.
`CCn1c2ccccc2c2cc(CCCC(P(=O)(O)O)S(=O)(=O)O)ccc21` (stereo not given) had an IC50 with Staphylococcus aureus of 263000 nM.
Still for that read-out and setting: for `O=P(O)(O)C(CCCc1ccc(Oc2ccccc2)cc1)S(=O)(=O)O` (stereo not given) the value was 190 nM.
Consider `O=P(O)(O)C(CCCc1cccc(Oc2ccc(-c3ccco3)cc2)c1)S(=O)(=O)O` (stereo not given), for which the IC50 in assay [1] stood at 26300 nM; in the assay on Staphylococcus aureus, 1100 nM.
Take `O=P(O)(O)C(CCCc1cccc(Oc2ccc(F)c(F)c2)c1)S(=O)(=O)O` (stereo not given): the IC50 in assay [1] is 1700 nM; in the assay on Staphylococcus aureus, 110 nM.
Take `O=P(O)(O)C(CCCc1cccc(Oc2ccc(Cl)cc2)c1)S(=O)(=O)O` (stereo not given): the half-inhibitory concentration (IC50) in assay [1] came out at 2500 nM; in the assay on Staphylococcus aureus, 39 nM.
Consider `O=P(O)(O)C(CCc1cccc(Oc2ccccc2)c1)S(=O)(=O)O` (stereo not given), for which the IC50 with Staphylococcus aureus came out at 20400 nM. For the same compound, the Ratio IC50 came out at 0.0011 in the assay on BL21-DE3 [2] and 0.4 with BL21-DE3 [3].
Compound `O=P(O)(O)C(Cc1cccc(Oc2ccccc2)c1)S(=O)(=O)O` (stereo not given) yielded an IC50 in the assay on Staphylococcus aureus of 33900 nM. In addition, the Ratio IC50 in the assay with BL21-DE3 [2] stood at 0.0022; in the assay on BL21-DE3 [3] it was 0.8.
Regarding `O=P(O)(O)C(CCCc1cccc(Nc2ccccc2)c1)S(=O)(=O)O` (stereo not given), the midpoint of inhibition with Staphylococcus aureus, the IC50, lay at 500 nM.
`O=P(O)(O)C(CCCc1ccc(-c2ccc(C(F)(F)F)cc2)cc1)P(=O)(O)O` yielded a Ki in assay [1] of 0.5 nM. The compound also yielded an IC50 in the assay with Staphylococcus aureus of 1100 nM. In addition, the Ratio IC50 turned out to be 0.014 in the assay on BL21-DE3 [2] and 4.8 in the assay on BL21-DE3 [3].
Consider `O=P(O)(O)[C@@H](CCCc1cccc(Oc2ccccc2)c1)S(=O)(=O)O`, for which the results for the IC50 (in assay [1]; with Staphylococcus aureus) were 47900 nM and 310 nM, respectively.
In the assay with Staphylococcus aureus, `COc1ccc(Oc2ccc(F)cc2)cc1CCCC(P(=O)(O)O)S(=O)(=O)O` (stereo not given) came in with an IC50 of 13800 nM.
In the case of `O=P(O)(O)C(CCCc1cccc(Oc2ccc(Oc3ccccc3)cc2)c1)S(=O)(=O)O` (stereo not given), inhibition with Staphylococcus aureus was half-maximal at 100 nM (IC50).
For the compound `O=P(O)(O)C(CCCc1cccc(Oc2cc(Cl)cc(Cl)c2)c1)S(=O)(=O)O` (stereo not given), the IC50 in assay [1] is 6300 nM; in the assay on Staphylococcus aureus, 51 nM.
In the assay on Staphylococcus aureus, `O=P(O)(O)C(CCCc1ccc(-c2ccc(F)cc2F)cc1)S(=O)(=O)O` (stereo not given) gave an IC50 of 180 nM.
With `O=P(O)(O)[C@H](CCCc1cccc(Oc2ccccc2)c1)S(=O)(=O)O`, the midpoint of inhibition with Staphylococcus aureus, the IC50, lay at 50 nM.
On to `O=P(O)(O)C(CCCc1cccc(Oc2ccc(Cl)c(Cl)c2)c1)S(=O)(=O)O` (stereo not given), for which the IC50 stood at 2200 nM in assay [1] and 11 nM in the assay on Staphylococcus aureus.
`O=P(O)(O)C(CCCc1cccc(Oc2cc(F)cc(F)c2)c1)S(=O)(=O)O` (stereo not given): the IC50 stood at 4600 nM in assay [1] and 15 nM in the assay on Staphylococcus aureus.
`CC(C)(C)c1ccc(Oc2cccc(CCCC(P(=O)(O)O)S(=O)(=O)O)c2)cc1` (stereo not given) displayed an IC50 in the assay on Staphylococcus aureus of 21 nM.
The compound `O=P(O)(O)C(CCCc1cccc(Cc2ccccc2)c1)S(=O)(=O)O` (stereo not given) displayed an IC50 with Staphylococcus aureus of 170 nM.
Consider `CCCCc1ccc(-c2ccc(CCCC(P(=O)(O)O)S(=O)(=O)O)cc2)cc1` (stereo not given), for which half-maximal inhibition in the assay with Staphylococcus aureus (IC50) was put at 160 nM.
Take `CP(=O)(O)C(CCCc1ccc(-c2ccccc2)cc1)P(=O)(O)O` (stereo not given): the IC50 in assay [1] stood at 5400 nM; in the assay on Staphylococcus aureus, 1400 nM; at Squalene synthase, 72 nM. Also, the Ratio IC50 turned out to be 0.014 in the assay with BL21-DE3 [2] and 4.7 with BL21-DE3 [3].
Turning to `O=P(O)(O)C(CCCc1ccc(-c2ccccc2)cc1)P(=O)(O)O`, in assay [1], affinity was put at a Ki of 1 nM. In the assay on Staphylococcus aureus, this compound yielded an IC50 of 2200 nM.
In the assay on Staphylococcus aureus, `O=P(O)(O)C(CCCc1cccc(Oc2ccccc2Cc2ccccc2)c1)S(=O)(=O)O` (stereo not given) displayed an IC50 of 19 nM.
Still for that read-out and setting: for `CCCOc1cccc(-c2ccc(CCCC(P(=O)(O)O)S(=O)(=O)O)cc2)c1` (stereo not given) the value was 490 nM.
For `O=P(O)(O)C(CCCc1cccc(Oc2ccccc2F)c1)S(=O)(=O)O` (stereo not given), the IC50 in assay [1] was found to be 6900 nM; in the assay on Staphylococcus aureus it was 510 nM.
